One experiment deals with B16. As to the kind of experiment: In vitro inhibitory effect on growth of B16 melanoma cells. It is filed as functional. The settings on record: Mus musculus, read-out: ID50 (the source's name). The gist of the method: (§1)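 Monolayers were seeded at 2.5 × 10^4 cells/well and grown 24 h at 37 °C, 5% CO2. Lewis lung cells were kept in RPMI-1640 with 5% fetal calf serum; B16 cells in MEM with 10% FCS, nonessential amino acids, 1 mM pyruvate and vitamins. Medium was replaced with compound at log concentrations 1 × 10^-10 to 1 × 10^-4 M. After 72 h, cells were PBS-washed, trypsinized and Coulter-counted. ID50 is 50% growth inhibition versus controls, averaged over two to three determinations.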

For experiment [1], the system named is Lewis lung carcinoma cell line. As to the kind of experiment: In vitro inhibitory effect on growth of lewis lung carcinoma cells. It is filed as functional. The settings on record: Mus musculus, read-out: ID50 (the source's name). Put shortly:
as §1

Experiment [2] concerns L1210. Briefly: In vitro inhibitory effect on growth of L1210 leukemia cells. It is filed as functional. The settings on record: Mus musculus, read-out: ID50 (the source's name). Put shortly:
(§2)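 Suspension cells in RPMI-1640 with 10% FBS and 20 mM Hepes were seeded at 1 × 10^5 cells/mL. Filter-sterilized compound was added in duplicate at log concentrations 1 × 10^-10 to 1 × 10^-4 M. After 48 h at 37 °C, cells were Coulter-counted. ID50 is 50% growth inhibition versus untreated controls, averaged over two to three determinations.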

Experiment [3] concerns P388. Briefly: In vitro inhibitory effect on growth of P388 leukemia cells. It is filed as functional. Conditions: Mus musculus, read-out: ID50 (the source's name). The gist of the method: as §2
A further experiment relates to Vero. Briefly: Maximum tolerated concentration against Vero cells. It is filed as functional, Chlorocebus sabaeus. The gist of the method:
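Single uninfected confluent Vero monolayer wells were exposed alongside the antiviral wells, final 5 × 10^-6 to 5 × 10^-3 M, for 72 h at 37 °C, 5% CO2. Cytotoxicity was any microscopically visible change in morphology or monolayer density (lysis, rounding, detachment). MTC is the […].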

Another experiment relates to Human alphaherpesvirus 2. As to the kind of experiment: In vitro antiviral activity against herpes simplex virus type 2 (HSV-2) in Vero cells. Conditions: Human alphaherpesvirus 2, Vero; read-out: ED50 (the source's name). It is filed as functional. The gist of the method:
(§3)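 Confluent Vero monolayers (4 × 10^4 cells/well, grown 24 h at 37 °C in EMEM with 10% newborn bovine serum) were infected with virus: HSV-2 at 100, measles at 100, para-3 at 60 TCID50/well. After 30 min adsorption at 37 °C, compound was added in seven 0.5-log steps, final 5 × 10^-6 to 5 × 10^-3 M (active ones 5 × 10^-7 to 5 × 10^-4 M), duplicate wells.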

In a further experiment the test system is Measles morbillivirus. As to the kind of experiment: In vitro antiviral activity against measles virus in Vero cells. It is filed as functional. The settings on record: read-out: ED50 (the source's name). Put shortly: as §3
The test system of a further experiment is Human respirovirus 3. As to the kind of experiment: In vitro antiviral activity against parainfluenza type 3 virus in Vero cells. It is filed as functional. Conditions: Human respirovirus 3, Vero; read-out: ED50 (the source's name). Put shortly:
as §3

Another experiment concerns Vaccinia virus. As to the kind of experiment: In vitro antiviral activity against vaccinia virus in Vero cells. It is filed as functional. Conditions: Orthopoxvirus vaccinia, read-out: ED50 (the source's name).
In experiment [4] the test system is P388. As to the kind of experiment: In vitro inhibitory effect on growth of P388 leukemia cell. It is filed as functional. Conditions: Mus musculus, read-out: ID50 (the source's name). Put shortly:
as §2

A short description of experiment [5]: In vitro inhibitory effect on growth of […] cells. It is filed as functional. The settings on record: Mus musculus; read-out: ID50 (the source's name). The gist of the method:
as §1

The test system of experiment [6] is Lewis lung carcinoma cell line. Briefly: In vitro inhibitory effect on growth of lewis lung carcinoma cells. The settings on record: Mus musculus, read-out: ID50 (the source's name). It is filed as functional. The gist of the method:
as §1

The test system of experiment [7] is L1210. Briefly: In vitro inhibitory effect on growth of L1210 leukemia cells. Conditions: Mus musculus, read-out: ID50 (the source's name). It is filed as functional. The gist of the method:
as §2

In experiment [8] the test system is P388. Briefly: In vitro inhibitory effect on growth of P388 leukemia cells. It is filed as functional. Conditions: Mus musculus, read-out: ID50 (the source's name). Put shortly:
as §2

On to `NC(=S)c1[nH]nc([C@@H]2O[C@H](CO)[C@@H](O)[C@H]2O)c1OCc1ccccc1`, for which the IC50 (in the experiment on B16; in experiment [1]; in the experiment on L1210 [2]; in the experiment with P388 [3]) was more than 100 µM each time. In addition, the MTC in the experiment on Vero is more than 5 mM. The EC50 in the experiment on Human alphaherpesvirus 2 is 2800 µM; in the experiment with Measles morbillivirus it was 500 µM; with Human respirovirus 3, more than 5000 µM; in the experiment on Vaccinia virus, 2100 µM.

For the compound `NC(=O)c1[nH]nc([C@@H]2O[C@H](COP(=O)([O-])[O-])[C@@H](O)[C@H]2O)c1OCc1ccccc1.[Na+].[Na+]`, the IC50 in the experiment with L1210 [2] stood at 130 µM; in the experiment on P388 [3], 94 µM. This compound showed an MTC in the experiment with Vero of more than 5 mM. Also, the EC50 in the experiment on Human alphaherpesvirus 2, in the experiment with Measles morbillivirus, with Human respirovirus 3 and in the experiment with Vaccinia virus was more than 5000 µM each time.

For the compound `COc1c([C@@H]2O[C@H](CO)[C@@H](O)[C@H]2O)nn(C)c1C(N)=O`, the IC50 in the experiment with L1210 [2] and in the experiment with P388 [4] was more than 100 µM throughout. The compound also gave an MTC in the experiment with Vero of 5 mM. In addition, the EC50 in the experiment with Human alphaherpesvirus 2 was 3200 µM; in the experiment with Measles morbillivirus, more than 5000 µM; with Human respirovirus 3 it was more than 5000 µM; in the experiment on Vaccinia virus it was 5000 µM.

As to `CCOP(=O)(O)OC[C@H]1O[C@@H](C2=NNC(C(N)=O)C2=O)[C@H](O)[C@@H]1O` (some centres not stated), the IC50 came to 0.23 µM with B16, 0.0007 µM in experiment [1], 0.0039 µM with L1210 [2] and 0.0032 µM with P388 [3]. In the experiment with Vero, the MTC was more than 5 mM. Besides, the EC50 in the experiment on Human alphaherpesvirus 2 was found to be 590 µM; in the experiment with Measles morbillivirus, 97 µM; in the experiment on Human respirovirus 3 it was 80 µM; with Vaccinia virus it was 26 µM.

With `NC(=O)C1NN=C([C@@H]2O[C@H](CO)[C@@H](O)[C@H]2O)C1=O` (some centres not stated), the IC50 with B16 turned out to be 0.063 µM; in experiment [1], 0.0018 µM; in the experiment on L1210 [2], 0.0032 µM; with P388 [3] it was 0.0033 µM. The compound also had an MTC in the experiment on Vero of 1.6 mM. Also, the EC50 in the experiment with Human alphaherpesvirus 2 is 20 µM; with Measles morbillivirus it was 9.6 µM; in the experiment on Human respirovirus 3, 3 µM; in the experiment on Vaccinia virus, 2.8 µM.

With `N=C(N)C1NN=C([C@@H]2O[C@H](CO)[C@@H](O)[C@H]2O)C1=O` (some centres not stated), the IC50 in the experiment with B16 is more than 100 µM; in experiment [1], 89 µM; in the experiment with L1210 [2], 79 µM; in the experiment on P388 [3] it was more than 100 µM. In the experiment with Vero, the MTC was more than 5 mM. In addition, the EC50 with Human alphaherpesvirus 2 was 3100 µM; in the experiment on Measles morbillivirus, 5000 µM; with Vaccinia virus, more than 5000 µM.

For `CN1N=C([C@@H]2O[C@H](CO)[C@@H](O)[C@H]2O)C(=O)C1C(N)=O` (some centres not stated), the IC50 worked out at 15 µM with L1210 [2] and 17 µM in the experiment with P388 [3]. The MTC with Vero was more than 5 mM. The EC50 in the experiment on Human alphaherpesvirus 2 is more than 5000 µM; in the experiment on Measles morbillivirus, more than 5000 µM; with Human respirovirus 3 it was more than 5000 µM; in the experiment on Vaccinia virus, 1600 µM.

In the case of `COc1c([C@@H]2O[C@H](CO)[C@@H](O)[C@H]2O)n[nH]c1C(N)=O`, the IC50 in the experiment on L1210 [2] is 29 µM; in the experiment with P388 [3] it was 40 µM. In the experiment with Vero, this compound came in with an MTC of more than 5 mM. Besides, the EC50 in the experiment with Human alphaherpesvirus 2 was more than 5000 µM; with Measles morbillivirus, more than 5000 µM; in the experiment on Human respirovirus 3, more than 5000 µM; with Vaccinia virus, 2800 µM.

As to `N/C(=N/O)c1[nH]nc([C@@H]2O[C@H](CO)[C@@H](O)[C@H]2O)c1OCc1ccccc1`, the IC50 in the experiment with L1210 [2] and in the experiment on P388 [3] was more than 100 µM in each case. In addition, the MTC with Vero was more than 5 mM. The EC50 in the experiment with Human alphaherpesvirus 2, with Measles morbillivirus, in the experiment with Human respirovirus 3 and in the experiment with Vaccinia virus was more than 5000 µM throughout.

`COP(=O)(OC)OC[C@H]1O[C@@H](C2=NNC(C(N)=O)C2=O)[C@H](O)[C@@H]1O` (some centres not stated): the IC50 in the experiment on B16 is 2.3 µM; in [1], 0.01 µM; with L1210 [2], 0.0058 µM; in the experiment with P388 [3] it was 0.012 µM. Moreover, in the experiment on Vero, the MTC was more than 5 mM. Besides, the EC50 is more than 5000 µM in the experiment with Human alphaherpesvirus 2, 1400 µM with Measles morbillivirus, 1000 µM in the experiment on Human respirovirus 3 and 280 µM in the experiment with Vaccinia virus.

On to `NC(=O)c1[nH]nc([C@@H]2O[C@H](CO)[C@@H](O)[C@H]2O)c1OCc1ccccc1`, for which the IC50 in the experiment with L1210 [2] was found to be 75 µM; in the experiment with P388 [3], 62 µM. The MTC in the experiment on Vero is more than 5 mM. For the same compound, the EC50 was more than 5000 µM with Human alphaherpesvirus 2, 1300 µM in the experiment with Measles morbillivirus, more than 5000 µM in the experiment with Human respirovirus 3 and more than 5000 µM with Vaccinia virus.

Take `N#CC1NN=C([C@@H]2O[C@H](CO)[C@@H](O)[C@H]2O)C1=O` (some centres not stated): the IC50 was determined as 72 µM with B16, 28 µM in experiment [1], 13 µM with L1210 [2] and 45 µM in the experiment with P388 [3]. The same compound gave an MTC with Vero of more than 5 mM. The EC50 in the experiment with Human alphaherpesvirus 2 is more than 5000 µM; with Measles morbillivirus, 5000 µM; in the experiment on Human respirovirus 3, more than 5000 µM; in the experiment on Vaccinia virus it was 5000 µM.

With `NC(=O)c1[nH]nc(C2O[C@H](COP(=O)(O)O)[C@H](O)[C@@H]2O)c1O` (some centres not stated), the IC50 with B16 was found to be 0.24 µM; in experiment [1], 0.005 µM; in the experiment with L1210 [2], 0.0027 µM; in the experiment on P388 [3] it was 0.001 µM. The MTC with Vero is more than 5 mM. Moreover, the EC50 in the experiment on Human alphaherpesvirus 2 stood at 23 µM; in the experiment with Measles morbillivirus, 20 µM; with Human respirovirus 3 it was 6.3 µM; in the experiment with Vaccinia virus, 4 µM.

`NC(=O)c1[nH]nc(C2O[C@@H](COP(=O)(O)OP(=O)(O)OC[C@H]3OC(n4cnc5c(N)ncnc54)[C@H](O)[C@@H]3O)[C@H](O)[C@@H]2O)c1O` (some centres not stated): the IC50 in [5] was determined as 0.6 µM; in [6], 0.0048 µM; in the experiment with L1210 [7], 0.004 µM; in the experiment with P388 [8], 0.0088 µM. Moreover, in the experiment with Vero, the MTC turned out to be 5 mM. In addition, the EC50 with Human alphaherpesvirus 2 turned out to be 10 µM; with Measles morbillivirus, 16 µM; with Human respirovirus 3, 5 µM; with Vaccinia virus, 9 µM.

In the case of `NC(=O)c1[nH]nc(C2OC3COP(=O)(O)O[C@@H]3[C@@H]2O)c1O` (some centres not stated), the IC50 with B16 amounted to 6.3 µM; in [1], 1.7 µM; in the experiment on L1210 [2], 2.5 µM; with P388 [3], 4.4 µM. In the experiment on Vero, the MTC was more than 5 mM. The EC50 in the experiment with Human alphaherpesvirus 2 is 130 µM; with Measles morbillivirus, more than 5000 µM; with Human respirovirus 3, 500 µM; in the experiment on Vaccinia virus, 250 µM.

`NC(=O)c1ncn([C@@H]2O[C@H](CO)[C@@H](O)[C@H]2O)n1` [RIBAVIRIN]: the MTC in the experiment with Vero is more than 5 mM. The EC50 in the experiment with Human alphaherpesvirus 2 was 190 µM; with Measles morbillivirus it was 99 µM; in the experiment on Human respirovirus 3 it was 160 µM; in the experiment on Vaccinia virus, 90 µM.

These data come from ChEMBL document CHEMBL1123400, “Synthesis and biological activity of certain nucleoside and nucleotide derivatives of pyrazofurin” (1986).
